Experimental data taken from ChEMBL document CHEMBL4373632, “3D QSAR-based design and liquid phase combinatorial synthesis of 1,2-disubstituted benzimidazole-5-carboxylic acid and 3-substituted-5H-benzimidazo[1,2-d][1,4]benzodiazepin-6(7H)-one derivatives as anti-mycobacterial agents” (Medchemcomm, 2019).
≈ marks a conversion by molar mass, not a printed value.

Key:
[1] = system: Mycobacterium tuberculosis; test: Antimycobacterial activity against Mycobacterium tuberculosis H37Rv after 14 days; format: functional; details: 336 h
Outline: (§1)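 Mtb H37Rv grown in MB 7H9 (10% albumin dextrose saline, 0.2% glycerol, 0.05% tween-80) to OD600nm 0.2, diluted 1000× and added to 96-well plates with compounds (50 mM DMSO stocks). Tested range 0.05 to 50 μM. Incubated 37 °C for 14 days; MIC determined per standard protocol.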

[2] = system: Mycobacterium tuberculosis; test: Antimycobacterial activity against Mycobacterium tuberculosis H37Rv infected in human THP-1 cells assessed as reduction in microbial growth after 4 days by ten-fold serial dilution method; format: functional
Outline: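 PMA-differentiated THP-1 macrophages (2 × 10^5 per well) infected with Mtb H37Rv at MOI 1:10. At 4 h, extracellular bacteria removed with 200 μg ml–1 amikacin in RPMI for 2 h. At 24 h, cells were washed and given RPMI with drug at non-cytotoxic concentration for 4 days. Lysis in PBS–0.1% Triton X-100, then 10-fold serial dilutions plated on MB 7H11 for 3–4 weeks at 37 °C. Triplicate wells, mean + S.E.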

THP-1 [3] = test: Cytotoxicity against human THP1 cells assessed as redution in cell viability at 10 uM by WST-1 assay; format: cell-based; details: thp-1, 10 µM
Outline: (§2)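 THP-1 macrophages; viability read with the WST-1 cell proliferation kit following the manufacturer's protocol. Compounds came from 50 mM DMSO stocks, with 50 μM the highest final concentration tested.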

THP-1 [4] = test: Cytotoxicity against human THP1 cells assessed as redution in cell viability at 50 uM by WST-1 assay; format: cell-based; details: thp-1, 50 µM; outline: as §2
[5] = system: Mycobacterium tuberculosis; test: Antimycobacterial activity against Mycobacterium tuberculosis; format: functional; outline: as §1
[6] = Lipophilicity, logP of compound; format: physicochemical; details: octanol/water

SMILES | MIC [1] [µM] | also measured
CC(C)c1nc2cc(C(=O)O)ccc2n1CC1CCN(C(=O)c2ccc(F)cc2)CC1 | 50 (≈ 21.2 µg/mL) | 
COc1ccc(C(=O)N2CCC(Cn3c(C(C)C)nc4cc(C(=O)O)ccc43)CC2)cc1 | 50 (≈ 21.8 µg/mL) | 
CC(C)c1nc2cc(C(=O)O)ccc2n1-c1ccc(Br)cc1 | 50 (≈ 18 µg/mL) | 
O=C1Cn2c(nc3ccccc32)-c2ccc(NC(=O)c3ccc([N+](=O)[O-])cc3)cc2N1 | 0.195 (≈ 0.0806 µg/mL) | fold change (FC) [2]: 8 - 10; Activity (THP-1 [3]): Non-Toxic
O=C1Cn2c(nc3ccccc32)-c2ccc(NC(=O)c3ccc(Br)cc3)cc2N1 | > 50 | 
CCOC(=O)C(=O)Nc1ccc2c(c1)NC(=O)Cn1c-2nc2ccccc21 | 0.78 (≈ 0.284 µg/mL) | Activity (THP-1 [4]): Non-Toxic
Cc1ccc(C(=O)Nc2ccc3c(c2)NC(=O)Cn2c-3nc3ccccc32)cc1 | 0.39 (≈ 0.149 µg/mL) | Activity (THP-1 [3]): Non-Toxic
CC(C)c1nc2cc(C(=O)O)ccc2n1-c1ccc(C#N)cc1 | 50 (≈ 15.3 µg/mL) | 
O=C1Cn2c(nc3ccccc32)-c2ccc(NC(=O)c3ccc(F)cc3)cc2N1 | 0.195 (≈ 0.0753 µg/mL) | fold change (FC) [2]: 8 - 10; Activity (THP-1 [4]): Non-Toxic
COc1cc(-n2c(C(C)C)nc3cc(C(=O)O)ccc32)cc(OC)c1O | 0.78 (≈ 0.278 µg/mL) | fold change (FC) [2]: 8 - 10; Activity (THP-1 [4]): Non-Toxic
CCN(CC)c1ccc(/C=C/C(=N/Nc2nc(C)cs2)C2=Cc3ccccc3C2)cc1 |  | MIC90 [5]: 2.5 µg/mL (≈ 5.83 µM); logP [6]: 6.03
COc1ccc(-n2c(C(C)C)nc3cc(C(=O)O)ccc32)cc1OC | 25 (≈ 8.51 µg/mL) | 
CC(C)c1nc2cc(C(=O)O)ccc2n1-c1cccc([N+](=O)[O-])c1 | 25 (≈ 8.13 µg/mL) | 
CC(C)c1nc2cc(C(=O)O)ccc2n1-c1ccncc1 | 25 (≈ 7.03 µg/mL) | 
O=C1Cn2c(nc3ccccc32)-c2ccc(NC(=O)c3ccccc3)cc2N1 | > 50 | 
CC(C)c1nc2cc(C(=O)O)ccc2n1-c1cccnc1 | 50 (≈ 14.1 µg/mL) | 
Cc1ccc(C(=O)N2CCC(Cn3c(C(C)C)nc4cc(C(=O)O)ccc43)CC2)cc1 | 25 (≈ 10.5 µg/mL) | 
COc1ccc(C(=O)Nc2ccc3c(c2)NC(=O)Cn2c-3nc3ccccc32)cc1 | 3.12 (≈ 1.25 µg/mL) | 
Nc1ccc2c(c1)NC(=O)Cn1c-2nc2ccccc21 | 0.0975 (≈ 0.0258 µg/mL) | fold change (FC) [2]: 8 - 10; Activity (THP-1 [4]): Non-Toxic
CC(C)c1nc2cc(C(=O)O)ccc2n1-c1ccccc1Cl | > 50 | 
O=C1Cn2c(nc3ccccc32)-c2ccc(NC(=O)c3ccc(Cl)cc3)cc2N1 | 1.56 (≈ 0.628 µg/mL) | fold change (FC) [2]: 8 - 10; Activity (THP-1 [4]): Non-Toxic
COc1cccc(-n2c(C(C)C)nc3cc(C(=O)O)ccc32)c1O | 0.78 (≈ 0.255 µg/mL) | Activity (THP-1 [4]): Non-Toxic
CC(C)c1nc2cc(C(=O)O)ccc2n1-c1ccc(O)cc1 | 50 (≈ 14.8 µg/mL) | 
CC(C)c1nc2cc(C(=O)O)ccc2n1Cc1cccc(F)c1 | 12.5 (≈ 3.9 µg/mL) | 
COc1ccc(S(=O)(=O)Nc2ccc3c(c2)NC(=O)Cn2c-3nc3ccccc32)cc1 | 1.56 (≈ 0.678 µg/mL) | 
CC(C)c1nc2cc(C(=O)O)ccc2n1-c1ccc(N(C)C)cc1 | 50 (≈ 16.2 µg/mL) | 
O=C(CCc1ccccc1)Nc1cc2nc(C3CCCCC3)[nH]c2cc1N1CC1 |  | logP [6]: 4.57
NNC(=O)c1ccncc1 [ISONIAZID] | 0.39 (≈ 0.0535 µg/mL) | fold change (FC) [2]: 30
